Active and inactive are the calls of the source. The rule behind the calls is not given here.
What was measured:
DLD-1 [1] = test: cells; assay type: functional, cell-based; details: Homo sapiens, DLD-1, 120 h
U2OS [2] = test: cells; assay type: functional, cell-based; details: Homo sapiens, 120 h
HeLa [3] = test: Induction of mitotic arrest in human HeLa cells expressing histone H2B-YFP assessed as initiating anaphase at 50 to 100 nM incubated for 16 hrs and measured within 15 min after nuclear envelope breakdown by time-lapse microscopy relative to control; assay type: functional; details: dose 50-100 nM, time 975 min, 16.25 h
Procedure, shortened: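 Live imaging of HeLa H2B-YFP cells in L-15 medium at 37 °C after DMSO or 50/100 nM Cpd-5, no nocodazole. Time from nuclear envelope breakdown to anaphase onset recorded for 50 cells per condition; cumulative anaphase-onset percentage and mean mitotic duration.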

HeLa [4] = test: Induction of mitotic arrest in human HeLa cells expressing histone H2B-YFP assessed as chromosome misalignment at 50 to 100 nM incubated for 16 hrs by time-lapse microscopy relative to control; assay type: functional; details: dose 50-100 nM
Procedure, shortened: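 HeLa H2B-YFP cells imaged live at 37 °C in L-15 after DMSO or 50/100 nM Cpd-5. Anaphases scored for missegregation as mild (up to 3 chromosomes) or severe (>3 chromosomes), 50 cells per condition.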

HeLa [5] = test: Inhibition of colony formation in human HeLa cells harboring wild-type Mps1 assessed as cell survival at 60 nM incubated for 14 days by crystal violet staining based colony formation assay; assay type: functional; details: time 14.0 day
Procedure, shortened: (§1)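 About 500–600 cells per 6-well plated on day 0, Cpd-5 added day 1 at 60 nM, colonies grown to day 14. Fixed 10 min in 96% methanol, stained with 0.1% crystal violet, scanned and analysed. Parental and drug-selected clones tested side by side.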

HeLa [6] = test: Inhibition of colony formation in human HeLa cells harboring Mps1 I598F mutant assessed as cell survival at 60 nM incubated for 14 days by crystal violet staining based colony formation assay; assay type: functional; details: time 14.0 day
Procedure, shortened: as §1

HCT-116 [7] = test: Inhibition of colony formation in human HCT-116 cells harboring Mps1 531M mutant assessed as cell survival at 60 nM incubated for 14 days by crystal violet staining based colony formation assay; assay type: functional; details: time 14.0 day
Procedure, shortened: as §1

HCT-116 [8] = test: Inhibition of colony formation in human HCT-116 cells harboring Mps1 C604Y-A mutant assessed as cell survival at 60 nM incubated for 14 days by crystal violet staining based colony formation assay; assay type: functional; details: time 14.0 day
Procedure, shortened: as §1

HCT-116 [9] = test: Antiproliferative activity against human HCT-116 cells harboring Mps1 C604Y-A mutant assessed as change in Mps1 expression level by Western blot analysis; assay type: functional, cell-based
Procedure, shortened: (§2)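 Lysis in Tris/HCl pH 7.5 with 150 mM NaCl, 1% Triton X-100, DTT, EDTA, phosphatase and protease inhibitors. SDS-PAGE, transfer to nitrocellulose, block in 4% BSA 0.5 h at room temperature, primary antibody (Mps1-NT) overnight at 4 °C, secondary 1:2000 for 1 h, ECL chemiluminescence detection.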

HCT-116 [10] = test: Antiproliferative activity against human HCT-116 cells harboring Mps1 C604Y-B mutant assessed as change in Mps1 expression level by Western blot analysis; assay type: functional, cell-based
Procedure, shortened: as §2

DLD-1 [11] = test: Antiproliferative activity against human DLD-1 cells harboring Mps1 S611R mutant assessed as change in Mps1 expression level by Western blot analysis; assay type: functional, cell-based
Procedure, shortened: as §2

HCT-116 [12] = test: Induction of mitotic arrest in human HCT-116 cells assessed as decrease in mitotic index at 30 nM incubated for 16 hrs; assay type: functional; parameters: scale not given: the % may be the effect or the level left
Procedure, shortened: (§3)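 About 10 000 cells per 96-well plated on day 0. On day 1, nocodazole (200 ng/ml) plus Cpd-5 at various concentrations added for 16 h. Fixed in 5% formaldehyde, stained for phospho-histone H3-Ser10 and DAPI, up to nine images per well (~3000 cells). Mitotic index = pH3S10-positive/DAPI-positive cells, normalized; three independent experiments.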

DLD-1 [13] = test: Induction of mitotic arrest in human DLD-1 cells harboring Mps1 S611R mutant assessed as mitotic index at 200 to 400 nM incubated for 16 hrs in the presence of nocodazole; assay type: functional, cell-based; details: dose 200-400 nM
Procedure, shortened: as §3

HCT-116 [14] = test: Induction of mitotic arrest in human HCT-116 cells harboring Mps1 C604Y mutant assessed as mitotic index at 200 to 400 nM incubated for 16 hrs in the presence of nocodazole; assay type: functional, cell-based; details: dose 200-400 nM
Procedure, shortened: as §3

Homo sapiens [15] = species on record: Homo sapiens; test: Inhibition of recombinant Mps1 I598F mutant (unknown origin) assessed as KNL1 phosphorylation level incubated for 10 min by Western blot analysis
Homo sapiens [16] = species on record: Homo sapiens; test: Inhibition of recombinant Mps1 C604Y mutant (unknown origin) assessed as KNL1 phosphorylation level incubated for 10 min by Western blot analysis
Homo sapiens [17] = species on record: Homo sapiens; test: Inhibition of recombinant Mps1 S611R mutant (unknown origin) assessed as KNL1 phosphorylation level incubated for 10 min by Western blot analysis
U2OS [18] = test: Inhibition of colony formation in human U2OS cells harboring wild-type LAP-Mps1 assessed as cell survival incubated for 5 days by crystal violet staining based colony formation assay; assay type: functional; details: 120 h
Procedure, shortened: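 Cells seeded at ~1500 per 96-well on day 0; inhibitor added on day 1 over a concentration range. On day 6, fixed 10 min in 96% methanol, stained with 0.1% crystal violet, scanned and quantified. Survival relative to untreated; IC50 from dose–response curves; mean of three independent experiments. Culture in DMEM with 6% FCS.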

U2OS [19] = test: Induction of mitotic arrest in human U2OS cells harboring LAP-Mps1 I598F mutant assessed as maintain in checkpoint-dependent arrest at 100 nM incubated for 16 hrs in the presence of nocodazole; assay type: functional, cell-based
Procedure, shortened: as §3

U2OS [20] = test: Induction of mitotic arrest in human U2OS cells harboring LAP-Mps1 C604Y mutant assessed as maintain in checkpoint-dependent arrest at 100 nM incubated for 16 hrs in the presence of nocodazole; assay type: functional, cell-based
Procedure, shortened: as §3

HeLa [21] = test: Inhibition of colony formation in human HeLa cells harboring Mps1 C604Y mutant at 80 nM incubated for 14 days in the presence of oligonucleotide by crystal violet staining based colony formation assay; assay type: functional, cell-based; details: time 14.0 day
Procedure, shortened: (§4)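 HeLa (1 × 10^6) transfected with mock, a 100-bp repair oligonucleotide alone, or oligonucleotide plus pX330 Cas9/Mps1-targeting gRNA. Selected with 80 nM Cpd-5 for 14 days in 10-cm plates, then stained with crystal violet.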

HeLa [22] = test: Inhibition of colony formation in human HeLa cells harboring Mps1 C604Y mutant at 80 nM incubated for 14 days in the presence of oligonucleotide and Cas9/gRNA by crystal violet staining based colony formation assay; assay type: functional, cell-based; details: time 14.0 day
Procedure, shortened: as §4

HeLa [23] = test: Induction of mitotic arrest in human HeLa cells harboring Mps1 C604F mutant assessed as initiating anaphase at 200 nM and measured after nuclear envelope breakdown; assay type: functional, cell-based
HeLa [24] = test: Induction of mitotic arrest in human HeLa cells harboring Mps1-C604F mutant assessed as decrease in average mitotic time with mis seggregation at 200 nM relative to control; assay type: functional; parameters: scale not given: the % may be the effect or the level left
HeLa [25] = test: Induction of mitotic arrest in human HeLa cells harboring Mps1-C604F mutant assessed as […] in average mitotic time with severe seggregation at 400 nM relative to control; assay type: functional
HeLa [26] = test: Induction of mitotic arrest in human HeLa cells assessed as decrease in average mitotic time with severe seggregation errors at 100 nM relative to control; parameters: scale not given: the % may be the effect or the level left

Question: `CCc1cccc(CC)c1NC(=O)c1nn(C)c2c1CCc1cnc(Nc3ccc(N4CCN(C)CC4)cc3OC)nc1-2` was tested. Which IC50 (DLD-1 [1]) did it give?
Answer: 24.6 nM

Question: And the IC50 (U2OS [2])?
Answer: 20.6 nM

Question: And the Activity (HeLa [3])?
Answer: 100%

Question: And the Activity (HeLa [4])?
Answer: 100%

Question: And the inhibition (HeLa [5])?
Answer: inactive

Question: What about the inhibition (HeLa [6]) of the same compound?
Answer: Active

Question: What about the inhibition (HCT-116 [7]) of the same compound?
Answer: Active

Question: What about the inhibition (HCT-116 [8]) of the same compound?
Answer: Active

Question: What about the Activity (HCT-116 [9]) of the same compound?
Answer: inactive

Question: What about the Activity (HCT-116 [10]) of the same compound?
Answer: inactive

Question: What about the Activity (DLD-1 [11]) of the same compound?
Answer: inactive

Question: What about the Activity (HCT-116 [12]) of the same compound?
Answer: 60%

Question: What about the Activity (DLD-1 [13]) of the same compound?
Answer: Active

Question: And the Activity (HCT-116 [14])?
Answer: Active

Question: What about the inhibition (Homo sapiens [15]) of the same compound?
Answer: Active

Question: What about the inhibition (Homo sapiens [16]) of the same compound?
Answer: Active

Question: What about the inhibition (Homo sapiens [17]) of the same compound?
Answer: Active

Question: And the IC50 (U2OS [18])?
Answer: 33.2 nM

Question: What about the Activity (U2OS [19]) of the same compound?
Answer: Active

Question: And the Activity (U2OS [20])?
Answer: Active

Question: And the Activity (HeLa [21])?
Answer: Active

Question: What about the Activity (HeLa [22]) of the same compound?
Answer: Active

Question: What about the Activity (HeLa [23]) of the same compound?
Answer: inactive

Question: And the Activity (HeLa [24])?
Answer: 70%

Question: What about the Activity (HeLa [25]) of the same compound?
Answer: 100%

Question: What about the Activity (HeLa [26]) of the same compound?
Answer: 100%

Reference: ChEMBL document CHEMBL5647693, “Molecular basis underlying resistance to Mps1/TTK inhibitors” (Oncogene, 2016)
